Measured values: PubChem BioAssay
Inconclusive results are not listed.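 How the source made its calls, unless noted: active means cell viability at or below a set limit in both duplicate runs, the limit being the all-compound median minus 4 SD (cut at about 23% in these data, passing the limit was not always enough); inconclusive means no clear call, values can overlap the other calls; inactive means the rest.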

Assays:
[1] = OD615 S. cerevisiae growth inhibition, permissive medium, pilot counter-assay, permissive growth control for S. cerevisiae lifespan shortening project (AID 705;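 active means growth inhibition above 25% in both replicates, a cutoff set 3 SD above the mean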); settings: OD615, 24 h, at 10 µM, hits give high values
Outline: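 Timing: 24 h exposure, 30 °C / Material: Saccharomyces cerevisiae strain carrying genetically modified DeaD replicative-lifespan system / Signal: OD at 615 nm / Compound: 10 µM single dose, 0.25% DMSO / Medium: SC raffinose/galactose permissive medium / Evaluation: reduction in yeast growth (OD615)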

[2] = Restrictive medium S. cerevisiae growth inhibition, OD615, pilot screen of yeast lifespan reduction project, restrictive growth control (AID 706;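 active means growth inhibition above a set limit, 3 SD over mean compound inhibition, in both replicates, cut at about 43% in these data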;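 further: modified DeaD lifespan yeast strain shifted to restrictive glucose medium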); settings: OD615, 48 h, at 10 µM, hits give high values
Outline: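 System: Engineered S. cerevisiae DeaD strain | Detection: OD615 | Buffer or medium: CSMM-D glucose medium | Doses: 10 µM compound, 0.25% DMSO | Timing: 4 h pre-growth plus 48 h compound exposure, 30 °C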

[3] = viability gain of MRP-1-high H69AR cells under doxorubicin, pilot screen, MRP-1 activator project, CellTiter-Glo, duplicate (AID 807;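 active means viability increase at or above a cutoff of the median across tested compounds plus 3 SD, cut at about 8.5% in these data, passing the limit was not always enough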;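 further: compound pretreatment 18-22 h then 72 h combined with doxorubicin; 0% = doxorubicin alone and 100% = vehicle without doxorubicin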); settings: H69AR viability with doxorubicin, CellTiter-Glo luminescence; at 10 µM; hits give high values
[4] = growth suppression of beta-catenin knockout HCT116, pilot screen, human colon tumor cells (AID 823); settings: CellTiter-Glo, 60 h, at 10 µM, hits give low values;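 further: 0% = wells killed by 20 µM Hyamine and 100% = untreated DMSO cell wells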
[5] = growth suppression of PTEN-deleted HCT116, pilot screen, cell-based, HCT116 clonal line, CellTiter-Glo (AID 824;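 active means viability at or below 27.92% in each of two runs, the all-compound median minus 4 SD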;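 further: 0% = 20 µM Hyamine control and 100% = vehicle cell control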); settings: 60 h, at 10 µM, hits give low values
[6] = inhibitors of the yeast RAM network, pilot screen, dse1pr::URA3 reporter, 5-FOA selection (AID 869;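 active means inhibition over a set limit, the all-compound mean plus 3 SD, in both replicate runs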;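 further: 0% = DMSO wells with no growth and 100% = 10 µM 1-NA-PP1 with full growth; RAM network block rescues cells from 5-FOA so hits raise OD615 growth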); settings: S. cerevisiae dse1pr::URA3 5-FOA growth, OD615, 2 d; at 10 µM; hits give high values; strain carries analog-sensitive mutant Cbk1 kinase
[7] = RAM signaling pathway blockade in yeast – S. cerevisiae, Pdr1DBD-CYC8 efflux-inhibited sensitized strain, primary screen (AID 1298;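 active means RAM network inhibition above 8.4% in each of two replicates, 3 SD over the compound average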;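 further: 0% = DMSO untreated cells without growth and 100% = 10 µM 1-NA-PP1 full growth; higher means more yeast growth rescued from 5-FOA killing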); settings: S. cerevisiae cbk1-as DSE1-URA3 strain, 5-FOA growth OD615, 2 d; at 50 µM; hits give high values

CCN(CC)C(=O)CN(Cc1ccccc1)S(=O)(=O)c1ccc(F)cc1
inactive: growth inhibition [1] -8.49% | growth inhibition [2] -11.4% | viability increase [3] -0.99% | viability [4] 93.8% | viability [5] 97.5% | inhibition [6] 1.32% | RAM network inhibition [7] 2.88%

c1ccc2c(c1)OCC(c1csc3ncnc(N4CCOCC4)c13)O2 (stereo not given)
inactive: growth inhibition [1] -14.1% | growth inhibition [2] -9.32% | viability increase [3] -3.2% | viability [4] 94.4% | viability [5] 75.7% | inhibition [6] 1.26% | RAM network inhibition [7] 8.63%

Cc1nn(CCCC(=O)N2CCc3ccccc3C2)c(=O)c2cc3sccc3n12
inactive: growth inhibition [1] -4.89% | growth inhibition [2] -14.2% | viability increase [3] -1.17% | viability [4] 97% | viability [5] 88.1% | inhibition [6] 1.39% | RAM network inhibition [7] 0.42%

CC(=O)c1c(NC(=O)C(C)C)nc(C)nc1-c1ccccc1
inactive: growth inhibition [1] -6.5% | growth inhibition [2] -8.2% | viability increase [3] -0.66% | viability [4] 98.4% | viability [5] 100% | inhibition [6] 1.69% | RAM network inhibition [7] -0.83%

Cc1ccc(CNC(=O)c2ccc(Br)o2)cc1
inactive: growth inhibition [1] -14.5% | growth inhibition [2] -1.29% | viability increase [3] -0.67% | viability [4] 96.9% | viability [5] 98.1% | inhibition [6] 0.885% | RAM network inhibition [7] 3.41%

COC(=O)C1=C(C)N(C)C(C)=C(C(=O)OC)C1c1cccc(Br)c1
inactive: growth inhibition [1] -16.7% | growth inhibition [2] 0.915% | viability increase [3] 0.06% | viability [4] 72% | viability [5] 67.4% | inhibition [6] 0.57% | RAM network inhibition [7] 9.03%

COc1cc(OC)cc(C(=O)OCn2nnc3ccccc3c2=O)c1
inactive: growth inhibition [1] -9.62% | growth inhibition [2] -4.46% | viability increase [3] -0.87% | viability [4] 101% | viability [5] 96.1% | inhibition [6] 1.33% | RAM network inhibition [7] 7.22%

COc1ccc(-n2cnnc2)cc1
inactive: growth inhibition [1] -1.44% | growth inhibition [2] -0.83% | viability increase [3] -2.88% | viability [4] 98.2% | viability [5] 101% | inhibition [6] 1.05% | RAM network inhibition [7] -0.78%

COc1ccc(C2C(C(=O)NCCN(C)C)c3ccccc3C(=O)N2C)cc1OC (stereo not given)
inactive: growth inhibition [1] -7.69% | growth inhibition [2] -1.69% | viability increase [3] -0.77% | viability [4] 100% | viability [5] 97.9% | inhibition [6] -0.2% | RAM network inhibition [7] 1.92%

CCOc1ccc(N(CC(=O)NCc2ccc(F)cc2)S(=O)(=O)c2c(C)noc2C)cc1
inactive: growth inhibition [1] -15.6% | growth inhibition [2] -8.36% | viability increase [3] -1.36% | viability [4] 99.3% | viability [5] 92.8% | inhibition [6] 2.25% | RAM network inhibition [7] 2.84%

O=C(O)COc1ccc2c(c1)OCCO2
inactive: growth inhibition [1] -7.81% | growth inhibition [2] -2.33% | viability increase [3] 0.55% | viability [4] 99.2% | viability [5] 107% | inhibition [6] 1.04% | RAM network inhibition [7] -0.47%

Cc1cc(Nc2cccc(C)c2C)n2nc(C)nc2n1
inactive: growth inhibition [1] -17% | growth inhibition [2] -8.21% | viability increase [3] -1.13% | viability [4] 102% | viability [5] 98.3% | inhibition [6] 1.25% | RAM network inhibition [7] 3.39%

CCn1c(C(C)NC(C)=O)nc2ccccc21 (stereo not given)
inactive: growth inhibition [1] -13.6% | growth inhibition [2] -5.8% | viability increase [3] 0.8% | viability [4] 112% | viability [5] 106% | inhibition [6] 2.2% | RAM network inhibition [7] 3.48%

Cn1c(NC(=O)c2ccccc2Br)cc(=O)n(C)c1=O
inactive: growth inhibition [1] -9.54% | growth inhibition [2] -19.3% | viability increase [3] -3.97% | viability [4] 105% | viability [5] 94.5% | inhibition [6] 1.15% | RAM network inhibition [7] 0.36%

Cc1nc2cc(C(=O)O)ccc2n1-c1ccccc1
inactive: growth inhibition [1] -11.5% | growth inhibition [2] -0.12% | viability increase [3] -2.1% | viability [4] 109% | viability [5] 94.8% | inhibition [6] 1.99% | RAM network inhibition [7] 1.31%
